Results from ChEMBL document CHEMBL1126221, “Antimitotic agents: structure-activity studies with some pyridine derivatives” (J Med Chem, 1992).
Values joined by “and” are separate entries in the source; they are usually repeats but may differ in a detail not shown here. Equal entries are not always repeated.

How the values were obtained:
L1210 [1] = assay: Concentration required to inhibit proliferation of cultured lymphoid leukemia L1210 cells to 50% growth over 48 hours; assay type: functional, cell-based; conditions: Mus musculus, L1210, 48 h
Summary of the method: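 Cultured lymphoid leukemia L1210 cells were exposed to agent for 48 h. IC50 is the micromolar concentration that holds proliferation to 50% growth.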

P388 [2] = assay: Compound was evaluated for antitumor activity against mice implanted with lymphatic leukemia P388 cells (10e6 tumor cells) after intraperitoneal administration of 2 mg/kg per injection (1-5 days); assay type: functional; conditions: Mus musculus, P388, ip
Summary of the method: (§1)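 Mice implanted ip with 10⁶ lymphocytic leukemia P388 cells; drug given ip on days 1-5. Read-out is % increase in life span (% ILS) versus untreated controls, reported at the highest nontoxic dose tested.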

[3] = Compound's concentration required to inhibit proliferation of cultured KB cells to 50% growth during 48 hours.; assay type: functional, cell-based; conditions: Homo sapiens
P388 [4] = assay: Compound was evaluated for antitumor activity against mice implanted with lymphatic leukemia P388 cells (10e6 tumor cells) after intraperitoneal administration of 100 mg/kg per injection; assay type: functional; conditions: Mus musculus, P388, ip
L1210 [5] = assay: Effect of the compound(10 uM) on DNA synthesis in L1210 cells in culture measured as incorporation of [3H]L-Leu; assay type: functional, Mus musculus; conditions: in the assay text read “protein synthesis” for “DNA synthesis”
Summary of the method: (§2)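 Cultured L1210 cells were treated with agent at 2.5–50 μM. Labeled precursor incorporation is reported as percent of control: [3H]dThd into DNA, […] into DNA and RNA, and [3H]L-Leu into protein.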

L1210 [6] = assay: Effect of the compound(10 uM) on DNA synthesis in L1210 cells in culture measured as incorporation of [3H]dThd; assay type: functional, Mus musculus; summary of the method: as §2
L1210 [7] = assay: Effect of the compound(10 uM) on DNA synthesis in L1210 cells in culture measured as incorporation of [5-3H]-Urd; assay type: functional, Mus musculus
L1210 [8] = assay: Effect of the compound(10 uM) on RNA synthesis in L1210 cells in culture measured as incorporation of [5-3H]-Urd; assay type: functional, Mus musculus; summary of the method: as §2
L1210 [9] = assay: Effect of the compound(2.5 uM) on DNA synthesis in L1210 cells in culture measured as incorporation of [3H]L-Leu; assay type: functional, Mus musculus; conditions: in the assay text read “protein synthesis” for “DNA synthesis”; summary of the method: as §2
L1210 [10] = assay: Effect of the compound(2.5 uM) on RNA synthesis in L1210 cells in culture measured as […]; assay type: functional, Mus musculus
L1210 [11] = assay: Effect of the compound(5 uM) on DNA synthesis in L1210 cells in culture measured as incorporation of [3H]-L-Leu; assay type: functional, Mus musculus; conditions: in the assay text read “protein synthesis” for “DNA synthesis”; summary of the method: as §2
L1210 [12] = assay: Effect of the compound(5 uM) on DNA synthesis in L1210 cells in culture measured as incorporation of [5-3H]-Urd; assay type: functional, Mus musculus; summary of the method: as §2
L1210 [13] = assay: Effect on the mitosis of cultured L1210 cells measured in metaphase at 12 hours and 0 uM concentration; assay type: functional, Mus musculus
Summary of the method: (§3)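 Cultured L1210 cells were exposed for 12 h to 0, 3, 10, 30, 50 or 100 μM agent. Read-out was the percentage of cells in metaphase.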

L1210 [14] = assay: Effect on the mitosis of cultured L1210 cells measured in metaphase at 12 hours and 10 uM concentration; assay type: functional, Mus musculus; summary of the method: as §3
L1210 [15] = assay: Effect on the mitosis of cultured L1210 cells measured in metaphase at 12 hours and 100 uM concentration; assay type: functional, Mus musculus; summary of the method: as §3
L1210 [16] = assay: Effect on the mitosis of cultured L1210 cells measured in metaphase at 12 hours and 3 uM concentration; assay type: functional, Mus musculus; summary of the method: as §3
P388 [17] = assay: Compound was evaluated for antitumor activity against mice implanted with lymphatic leukemia P388 cells (10e6 tumor cells) after intraperitoneal administration of 13 mg/kg per injection (1-5 days); assay type: functional; conditions: Mus musculus, P388, ip; summary of the method: as §1
L1210 [18] = assay: Effect of the compound(2.5 uM) on DNA synthesis in L1210 cells in culture measured as incorporation of [5-3H]-Urd; assay type: functional, Mus musculus
L1210 [19] = assay: Effect on the mitosis of cultured L1210 cells measured in metaphase at 12 hours and 30 uM concentration; assay type: functional, Mus musculus; summary of the method: as §3
L1210 [20] = assay: Effect of the compound(5 uM) on RNA synthesis in L1210 cells in culture measured as […]; assay type: functional, Mus musculus
L1210 [21] = assay: Compound was evaluated for antitumor activity against mice implanted with lymphatic leukemia L1210 cells (10e6 tumor cells) after intraperitoneal administration of 50 mg/kg per injection; assay type: functional; conditions: Mus musculus, L1210, ip
P388 [22] = assay: Compound was evaluated for antitumor activity against mice implanted with lymphatic leukemia P388 cells (10e6 tumor cells) after intraperitoneal administration of 50 mg/kg per injection (1-5 days); assay type: functional; conditions: Mus musculus, P388, ip; summary of the method: as §1
HEp-2 = assay: Compound's concentration required to inhibit proliferation of cultured HEP-2 cells to 50% growth during 48 hours.; assay type: functional, cell-based; conditions: Homo sapiens, HEp-2, 48 h
L1210 [23] = assay: Compound was evaluated for antitumor activity against mice implanted with lymphatic leukemia L1210 cells (10e6 tumor cells) after intraperitoneal administration of 200 mg/kg per injection (1-15 days); conditions: Mus musculus, L1210, ip

Question: Which IC50 (L1210 [1]) does the source give for CCOC(=O)Nc1cc(N[C@@H](C)/C(=N/O)c2ccc(O)cc2)c([N+](=O)[O-])c(N)n1 here?
Answer: 6.7 µM

Question: And the ILS at 2 mg/kg (P388 [2])?
Answer: 90%

Question: With CCOC(=O)Nc1cc(N)c(N)c(N)n1 as the compound, how does the IC50 [3] read?
Answer: 10 µM

Question: What about the ILS at 100 mg/kg (P388 [4]) of the same compound?
Answer: 0%

Question: What does the source list for CCOC(=O)Nc1cc(NC(C)/C(=N/O)c2ccc(OC)cc2)c([N+](=O)[O-])c(N)n1 (configuration not stated)?
Answer: Control (L1210 [5]): 82%; Control (L1210 [6]): 44%; Uridine incorporation into DNA (% of control) (L1210 [7]): 39%; Control (L1210 [8]): 35%; Control (L1210 [9]): 69%; IC50 (L1210 [1]): 4.2 µM; Control (L1210 [10]): 55%; Control (L1210 [11]): 87%; Control (L1210 [12]): 60%; Cells in metaphase (L1210 [13]): 2%; Cells in metaphase (L1210 [14]): 26%; Cells in metaphase (L1210 [15]): 2%; Cells in metaphase (L1210 [16]): 6%; ILS at 13 mg/kg (P388 [17]): 84%; Control (L1210 [18]): 78% and 73%; Cells in metaphase (L1210 [19]): 24%; Control (L1210 [20]): 47%

Question: For CCOC(=O)Nc1cc(NC(c2ccccc2)c2ccccc2)c([N+](=O)[O-])c(N)n1, which ILS at 50 mg/kg (L1210 [21]) is on record?
Answer: 0%

Question: With CCOC(=O)Nc1cc(N[C@@H](C)[C@H](O)c2ccccc2)c(N)c(N)n1 as the compound, how does the IC50 (L1210 [1]) read?
Answer: 1.3 µM

Question: And the ILS at 50 mg/kg (P388 [22])?
Answer: 36%

Question: What does the source list for CCOC(=O)Nc1cc(NC(c2ccccc2)c2ccccc2)c(N)c(N)n1?
Answer: IC50 (HEp-2): 260 nM; ILS at 200 mg/kg (L1210 [23]): 0%

Question: For CC[C@]1(O)C[C@H]2CN(CCc3c([nH]c4ccccc34)[C@@](C(=O)OC)(c3cc4c(cc3OC)N(C=O)[C@H]3[C@@](O)(C(=O)OC)[C@H](OC(C)=O)[C@]5(CC)C=CCN6CC[C@]43[C@@H]65)C2)C1 [VINCRISTINE], which ILS at 2 mg/kg (P388 [2]) is on record?
Answer: 85%
